{
  "source": "ChEMBL document CHEMBL1150669",
  "about": "“Isolation and characterization of novel oligosaccharides related to Ziracin” (2002)",
  "assay_type_in_all_cases": "functional",
  "key": {"Staphylococcus aureus [1]": {"tested_on": "Staphylococcus aureus", "test": "Antimicrobial activity against Staphylococcus aureus at 20 ug/8 mm disk at pH 8 by agar diffusion method", "method_in_brief": "(§1)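 Agar disk diffusion against S. aureus. Samples dissolved at 1 mg/mL in CH2Cl2/MeOH (95:5 v/v), plus a 10-fold dilution in the same vehicle; 20 µL of each applied to 8 mm paper disks and air-dried 30 min. Disks placed on S. aureus-seeded agar at pH 7 and pH 8, incubated overnight at 35 °C. Read-out: inhibition zone diameter (mm).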"}, "Staphylococcus aureus [2]": {"tested_on": "Staphylococcus aureus", "test": "Antimicrobial activity against Staphylococcus aureus at 2 ug/8 mm disk at pH 8 by agar diffusion method", "method_in_brief": "as §1"}, "Staphylococcus aureus [3]": {"tested_on": "Staphylococcus aureus", "test": "Antimicrobial activity against Staphylococcus aureus at 20 ug/8 mm disk at pH 7 by agar diffusion method", "method_in_brief": "as §1"}, "Staphylococcus aureus [4]": {"tested_on": "Staphylococcus aureus", "test": "Antimicrobial activity against Staphylococcus aureus at 2 ug/8 mm disk at pH 7 by agar diffusion method", "method_in_brief": "as §1"}},
  "data": [
    {"smiles": "COC[C@H]1O[C@@H](O[C@@H]2OC[C@@H]3O[C@@]4(OC[C@@H](OC(=O)c5c(C)cc(O)cc5O)[C@H](OC=O)[C@H]4O)O[C@H]3[C@H]2O)[C@@H](OC)[C@@H](O)[C@@H]1O[C@@H]1O[C@H](C)[C@H](OC)[C@H](O[C@@H]2O[C@H](C)[C@H]3O[C@]4(C[C@@H](O)[C@H](O[C@H]5C[C@@H](O[C@H]6C[C@](C)([N+](=O)[O-])[C@@H](OC)[C@H](C)O6)[C@H](OC(=O)c6c(C)c(Cl)c(O)c(Cl)c6OC)[C@@H](C)O5)[C@@H](C)O4)O[C@]3(C)[C@@H]2O)[C@H]1O", "values": [
      {"measurement": "inhibition zone (IZ)", "setting": "Staphylococcus aureus [1]", "value": 18, "unit": "mm"},
      {"measurement": "inhibition zone (IZ)", "setting": "Staphylococcus aureus [2]", "value": 15, "unit": "mm"},
      {"measurement": "inhibition zone (IZ)", "setting": "Staphylococcus aureus [3]", "value": 21, "unit": "mm"},
      {"measurement": "inhibition zone (IZ)", "setting": "Staphylococcus aureus [4]", "value": 17, "unit": "mm"}
    ]},
    {"smiles": "COC[C@H]1O[C@@H](O[C@@H]2OC[C@@H]3O[C@@]4(OC[C@@H](OC(=O)c5c(C)cc(O)cc5O)[C@@H]5OCO[C@H]54)O[C@H]3[C@H]2O)[C@@H](OC)[C@@H](O)[C@@H]1O[C@@H]1O[C@H](C)[C@H](OC)[C@H](O[C@@H]2O[C@H](C)[C@H]3O[C@]4(C[C@@H](O)[C@H](O[C@H]5C[C@@H](O[C@H]6C[C@](C)([N+](=O)[O-])[C@@H](OC)[C@H](C)O6)[C@H](OC(=O)c6c(C)cc(O)c(Cl)c6OC)[C@@H](C)O5)[C@@H](C)O4)O[C@]3(C)[C@@H]2O)[C@H]1O", "values": [
      {"measurement": "inhibition zone (IZ)", "setting": "Staphylococcus aureus [1]", "value": 17, "unit": "mm"},
      {"measurement": "inhibition zone (IZ)", "setting": "Staphylococcus aureus [2]", "value": 16, "unit": "mm"},
      {"measurement": "inhibition zone (IZ)", "setting": "Staphylococcus aureus [3]", "value": 20, "unit": "mm"},
      {"measurement": "inhibition zone (IZ)", "setting": "Staphylococcus aureus [4]", "value": 17, "unit": "mm"}
    ]},
    {"smiles": "COC[C@H]1O[C@@H](O[C@@H]2OC[C@@H]3O[C@@]4(OC[C@@H](OC(=O)c5c(C)cc(O)cc5O)[C@@H]5OCO[C@H]54)O[C@H]3[C@H]2O)[C@@H](OC)[C@@H](O)[C@@H]1O[C@@H]1O[C@H](C)[C@H](OC)[C@H](O[C@@H]2O[C@H](C)[C@H]3O[C@]4(C[C@@H](O)[C@H](O[C@H]5C[C@@H](O[C@H]6C[C@](C)([N+](=O)[O-])[C@@H](O)[C@H](C)O6)[C@H](OC(=O)c6c(C)c(Cl)c(O)c(Cl)c6OC)[C@@H](C)O5)[C@@H](C)O4)O[C@]3(C)[C@@H]2O)[C@H]1O", "values": [
      {"measurement": "inhibition zone (IZ)", "setting": "Staphylococcus aureus [1]", "value": 20, "unit": "mm"},
      {"measurement": "inhibition zone (IZ)", "setting": "Staphylococcus aureus [2]", "value": 18, "unit": "mm"},
      {"measurement": "inhibition zone (IZ)", "setting": "Staphylococcus aureus [3]", "value": 23, "unit": "mm"},
      {"measurement": "inhibition zone (IZ)", "setting": "Staphylococcus aureus [4]", "value": 20, "unit": "mm"}
    ]},
    {"smiles": "COC[C@H]1O[C@@H](O[C@@H]2OC[C@@H]3O[C@@]4(OC[C@@H](OC(=O)c5c(C)cc(O)cc5O)[C@@H]5OCO[C@H]54)O[C@H]3[C@H]2O)[C@@H](OC)[C@@H](O)[C@@H]1O", "values": [
      {"measurement": "inhibition zone (IZ)", "setting": "Staphylococcus aureus [1]", "value": 8, "unit": "mm"},
      {"measurement": "inhibition zone (IZ)", "setting": "Staphylococcus aureus [2]", "value": 8, "unit": "mm"},
      {"measurement": "inhibition zone (IZ)", "setting": "Staphylococcus aureus [3]", "value": 10, "unit": "mm"},
      {"measurement": "inhibition zone (IZ)", "setting": "Staphylococcus aureus [4]", "value": 8, "unit": "mm"}
    ]},
    {"smiles": "COC[C@H]1O[C@@H](O[C@@H]2OC[C@@H]3O[C@@]4(OC[C@@H](OC(=O)c5c(C)cc(O)cc5O)[C@@H]5OCO[C@H]54)O[C@H]3[C@H]2O)[C@@H](OC)[C@@H](O)[C@@H]1O[C@@H]1O[C@H](C)[C@H](OC)[C@H](O[C@@H]2O[C@H](C)[C@H]3O[C@]4(C[C@@H](O)[C@H](O[C@H]5C[C@@H](O[C@H]6C[C@](C)([N+](=O)[O-])[C@@H](OC)[C@H](C)O6)[C@H](OC(=O)c6c(C)cc(O)c(Cl)c6O)[C@@H](C)O5)[C@@H](C)O4)O[C@]3(C)[C@@H]2O)[C@H]1O", "values": [
      {"measurement": "inhibition zone (IZ)", "setting": "Staphylococcus aureus [1]", "value": 18, "unit": "mm"},
      {"measurement": "inhibition zone (IZ)", "setting": "Staphylococcus aureus [2]", "value": 16, "unit": "mm"},
      {"measurement": "inhibition zone (IZ)", "setting": "Staphylococcus aureus [3]", "value": 22, "unit": "mm"},
      {"measurement": "inhibition zone (IZ)", "setting": "Staphylococcus aureus [4]", "value": 17, "unit": "mm"}
    ]},
    {"smiles": "COC[C@H]1O[C@@H](O[C@@H]2OC[C@@H]3O[C@@]4(OC[C@@H](OC(=O)c5c(C)cc(O)cc5O)[C@@H]5OCO[C@H]54)O[C@H]3[C@H]2O)[C@@H](OC)[C@@H](O)[C@@H]1O[C@@H]1O[C@H](C)[C@H](OC)[C@H](O[C@@H]2O[C@H](C)[C@H]3O[C@]4(C[C@@H](O)[C@H](O[C@H]5C[C@@H](O[C@H]6C[C@](C)([N+](=O)[O-])[C@@H](OC)[C@H](C)O6)[C@H](OC(=O)c6c(C)c(Cl)c(O)c(Cl)c6OC)[C@@H](C)O5)[C@@H](C)O4)O[C@]3(C)[C@@H]2O)[C@H]1O", "note": "[EVERNIMICIN]", "values": [
      {"measurement": "inhibition zone (IZ)", "setting": "Staphylococcus aureus [1]", "value": 21, "unit": "mm"},
      {"measurement": "inhibition zone (IZ)", "setting": "Staphylococcus aureus [2]", "value": 19, "unit": "mm"},
      {"measurement": "inhibition zone (IZ)", "setting": "Staphylococcus aureus [3]", "value": 26, "unit": "mm"},
      {"measurement": "inhibition zone (IZ)", "setting": "Staphylococcus aureus [4]", "value": 23, "unit": "mm"}
    ]}
  ]
}
